Assay results gathered from unrelated publications.
Target: Atypical kinase COQ8A, mitochondrial (COQ8A, Homo sapiens, UniProt Q8NI60)

Compound	effect on	technique	concentration	remaining binding [%]
O=C(NCc1ncc(C(F)(F)F)cc1Cl)c1ccc2c(c1)C1(CCS(=O)(=O)CC1)[C@@H](C1CC1)N2S(=O)(=O)c1ccc(F)cc1	cell-free assay	competition with immobilised ligand	1 µM	90
CCN1CCN(Cc2ccc(C(=O)Nc3ccc(C)c(Oc4ccc5c(c4)CC(=O)N5)c3)cc2C(F)(F)F)CC1	binding	competition with immobilised ligand	1 µM	92
CNCc1ccccc1-c1csc([C@H](C)Nc2nc(C)nc3cc(OC)c(OC)cc23)c1	cell-free assay	competition with immobilised ligand	1 µM	91
O=C(NCCCN1CCOCC1)c1ccc(Nc2nccc(-c3cc4ccccc4s3)n2)cc1	binding	competition with immobilised ligand	1 µM	90
CS(=O)(=O)c1cc(C2(NC(=O)c3cncc4c3cnn4-c3ccc(F)cc3)CC2)ccn1	cell-free assay	competition with immobilised ligand	1 µM	100
C=CC(=O)N1CCC(C(=O)NCC(=O)N2CCN(c3nc(-c4cnc(N)nc4C(F)F)nc(N4CCOCC4)n3)CC2)CC1	binding	competition with immobilised ligand	1 µM	78
c1cncc(-c2cccc(Nc3nccc(NC4CCCCC4)n3)c2)c1	binding	competition with immobilised ligand	10 µM	81
O=C(NCC1CCOCC1)c1n[nH]cc1NC(=O)c1c(F)cccc1F	binding	competition with immobilised ligand	1 µM	86
CC(=O)C1=C(C)N(c2cccc(C(F)(F)F)c2)C(=O)N[C@@H]1c1ccc(C#N)nc1	cell-free assay	competition with immobilised ligand	1 µM	100
COc1cnc(Nc2cccc(S(N)(=O)=O)c2)nc1N1CCN(c2ccccc2)CC1	binding	competition with immobilised ligand	1 µM	100
O=c1nc(-c2ccccn2)sc2ccccc12	cell-free assay	competition with immobilised ligand	1 µM	88
CN(C)c1nccc(-c2cnc3ncccn23)n1	binding		1 µM	100
C[C@@H]1CN(c2ccc3ncc(-c4ccc5[nH]nc(C6CC6)c5c4)n3n2)C[C@H](C)O1	binding	competition with immobilised ligand	50 nM	94
C[C@H]1CCN(c2nccc(-c3cnn4ncccc34)n2)C1	binding		1 µM	100
O=C(c1ccc(Nc2ncc(Cl)c(-c3ccc(Cl)s3)n2)cc1)N1CCC(N2CCCC2)CC1	binding	competition with immobilised ligand	1 µM	100
N[C@@H]1CCN(c2nccc(-c3cnn4ncccc34)n2)C1	binding		1 µM	100
Cn1nc(C(F)(F)F)cc1-c1cnc(N2CCc3cc(S(=O)(=O)Nc4c(F)cc(Cl)cc4F)cc(N4CCCC4=O)c32)nc1	cell-free assay	competition with immobilised ligand	1 µM	100
COc1ncc2cc3ccccc3nc2c1C#N	cell-free assay	competition with immobilised ligand	5 µM	96
CN(C)c1ncc(F)c(-c2cnn3ncccc23)n1	binding		1 µM	96
O=C(c1ccc(Nc2nccc(-c3cc4ccccc4s3)n2)cc1)N1CCC(N2CCCC2)CC1	binding	competition with immobilised ligand	1 µM	88
CC1CCCN1c1nccc(-c2cnn3ncccc23)n1 (stereo not drawn)	binding		1 µM	100
CC(C)(C)c1ccc(-c2nc(CBr)nn2-c2cccc(O)c2)cc1	cell-free assay	competition with immobilised ligand	10 µM	86
O=C(N[C@H]1CCCCC/C=C\C2C[C@@]2(C(=O)O)NC(=O)[C@@H]2C[C@@H](Oc3ccncc3)CN2C1=O)OC1CCCC1 (stereo partly drawn)	binding	competition with immobilised ligand	1 µM	90
c1cnn2ncc(-c3ccnc(N4CCC45COC5)n3)c2c1	binding		1 µM	100
